Tests used:
[1] = Drug level in rabbit vaginal tissue at 0.5 ml/day administered intravaginally for 7 days measured 1 hr after final dose by […]; format: ADME, Oryctolagus cuniculus, Vagina; conditions: read-out: Drug uptake
Summary of the method: (§1)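 Six female rabbits received 0.5 ml/day of [14C]dapivirine gel (nominal 0.09 mg/ml, 15 μCi/ml) intravaginally once daily for 7 days by feeding tube inserted about 6 cm, with a collar for about 8 h. Two rabbits per time point were killed at 1, 8 and 24 h after the final dose. PBS-rinsed vaginal wall and ectocervix were homogenized in 2:1 H2O-ACN and extracted with t-butylmethylether. A single LC-MS/MS run was used (0.250–250 ng/g; 10-point weighted quadratic calibration).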

[2] = Drug level in rabbit cervical tissue at 0.5 ml/day administered intravaginally for 7 days measured 24 hrs after final dose by […]; format: ADME, Oryctolagus cuniculus; conditions: read-out: Drug uptake; summary of the method: as §1
Plasma [3] = assay: Drug level in rhesus monkey plasma at 1 ml/day administered intravaginally for 7 days by LC-MS/MS analysis; format: ADME, cell-free, Macaca mulatta; conditions: other, 168 h, in the assay text read “liquid scintillation counting” for “LC-MS/MS analysis”
[4] = Drug level in rhesus monkey vaginal tissue at 1 ml/day administered intravaginally 7 days measured 1 hr after final dose by LC-MS/MS analysis; format: ADME, Macaca mulatta, Vagina; conditions: read-out: Drug uptake
Summary of the method: (§2)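 Nine female macaques were sedated with ketamine (5–20 mg/kg) and given 1 ml/day of [14C]dapivirine gel (nominal 0.09 mg/ml, 15 μCi/ml) intravaginally once daily for 7 days. Three animals per time point were killed (iv pentobarbital, 65 mg/kg) at 1, 24 and 48 h after the final dose. Vaginal wall, ectocervix, and inguinal and iliac lymph nodes were assayed by LC-MS/MS (0.250–250 ng/g). Values below LLOQ were set to 0 for means.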

[5] = Drug level in rhesus monkey vaginal tissue at 1 ml/day administered intravaginally for 7 days measured 24 hrs after final dose by LC-MS/MS analysis; format: ADME, Macaca mulatta, Vagina; conditions: read-out: Drug uptake; summary of the method: as §2
[6] = Drug level in rhesus monkey vaginal tissue at 1 ml/day administered intravaginally for 7 days measured 48 hrs after final dose by LC-MS/MS analysis; format: ADME, Macaca mulatta, Vagina; conditions: read-out: Drug uptake; summary of the method: as §2
[7] = Drug level in rhesus monkey cervical tissue at 1 ml/day administered intravaginally for 7 days measured 1 hr after final dose by LC-MS/MS analysis; format: ADME, Macaca mulatta; conditions: read-out: Drug uptake; summary of the method: as §2
[8] = Drug level in rhesus monkey cervical tissue at 1 ml/day administered intravaginally for 7 days measured 24 hrs after final dose by LC-MS/MS analysis; format: ADME, Macaca mulatta; conditions: read-out: Drug uptake; summary of the method: as §2
[9] = Drug level in rhesus monkey cervical tissue at 1 ml/day administered intravaginally for 7 days measured 48 hrs after final dose by LC-MS/MS analysis; format: ADME, Macaca mulatta; conditions: read-out: Drug uptake; summary of the method: as §2
[10] = Drug level in rhesus monkey inguinal lymph node at 1 ml/day administered intravaginally for 7 days measured 1 hr after final dose by LC-MS/MS analysis; format: ADME, tissue-based, Macaca mulatta; conditions: read-out: Drug uptake; summary of the method: as §2
[11] = Drug level in rhesus monkey inguinal lymph node at 1 ml/day administered intravaginally for 7 days measured 24 hrs after final dose by LC-MS/MS analysis; format: ADME, tissue-based, Macaca mulatta; conditions: read-out: Drug uptake; summary of the method: as §2
[12] = Drug level in rhesus monkey inguinal lymph node at 1 ml/day administered intravaginally for 7 days measured 48 hrs after final dose by LC-MS/MS analysis; format: ADME, tissue-based, Macaca mulatta; conditions: read-out: Drug uptake; summary of the method: as §2
[13] = Drug level in rhesus monkey ileac lymph node at 1 ml/day administered intravaginally for 7 days measured 1 hr after final dose by LC-MS/MS analysis; format: ADME, tissue-based, Macaca mulatta; conditions: read-out: Drug uptake; summary of the method: as §2
[14] = Drug level in rhesus monkey ileac lymph node at 1 ml/day administered intravaginally for 7 days measured 24 hrs after final dose by LC-MS/MS analysis; format: ADME, tissue-based, Macaca mulatta; conditions: read-out: Drug uptake; summary of the method: as §2
[15] = Drug level in rhesus monkey ileac lymph node at 1 ml/day administered intravaginally for 7 days measured 48 hrs after final dose by LC-MS/MS analysis; format: ADME, tissue-based, Macaca mulatta; conditions: read-out: Drug uptake; summary of the method: as §2
Plasma [16] = assay: Drug level in rabbit plasma at 0.5 ml/day administered intravaginally for 7 days by liquid scintillation counting; conditions: other, 168 h

- concentration at 1 h [1]: > 3000 ng/g
- concentration at 24 h [2]: ≥ 2.5 ng/g
- Drug uptake (Plasma [3]): <= 83 dpm/ml
- concentration at 1 h [4]: 4260 ng/g
- concentration at 24 h [5]: 1160 ng/g
- concentration at 48 h [6]: 515 ng/g
- concentration at 1 h [7]: 2400 ng/g
- concentration at 24 h [8]: 271 ng/g
- concentration at 48 h [9]: 81 ng/g
- concentration at 1 h [10]: 10.6 ng/g
- concentration at 24 h [11]: 1.77 ng/g
- concentration at 48 h [12]: 0.48 ng/g
- concentration at 1 h [13]: 14.9 ng/g
- concentration at 24 h [14]: 11.6 ng/g
- concentration at 48 h [15]: 1.16 ng/g
- Drug uptake (Plasma [16]): 246 dpm/ml
SMILES: Cc1cc(C)c(Nc2ccnc(Nc3ccc([14C]#N)cc3)n2)c(C)c1 [[14C]DAPIVIRINE]

— ChEMBL document CHEMBL1255242, “Concentrations of dapivirine in the rhesus macaque and rabbit following once daily intravaginal administration of a gel formulation of [14C]dapivirine for 7 days” (Antimicrob Agents Chemother, 2008)
